# Laboratory results taken from PMC10189352 (Molecular Therapy. Nucleic Acids, 2023).
# How the values were obtained:
# [1] = system: BRD4 occupancy at e1-e5 Myc enhancers; test: BRD4 ChIP-qPCR at Myc enhancers in murine AML cells; assay type: cell-based
# AsPC-1 cells = test: Colony formation of adherent cancer cells; assay type: cell-based, human; conditions: dose-dependent; after 5 days of treatment
# [2] = system: human leukemia cell lines; test: Proliferation assay of human leukemia cell lines; assay type: cell-based; conditions: 48 h, normalized to DMSO-treated cells
# Outline: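 Human leukemia cell lines were grown with test compound. Proliferation rate was normalised to DMSO-treated cells; n = 3, mean ± SEM.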
# human AML cells = test: Methylcellulose-based colony formation of human AML cells; assay type: cell-based; conditions: semi-solid methylcellulose (Figure 3E)
# c-Kit surface expression = test: Flow cytometric analysis of c-Kit in murine AML cells; assay type: cell-based; conditions: 48 h, flow cytometry
# SW-480 cells = test: Colony formation of adherent cancer cells; assay type: cell-based, human; conditions: dose-dependent; after 5 days of treatment
# [3] = system: MLL-AF9;Nras^G12D AML cells; test: Propidium iodide staining of murine AML cells; assay type: cell-based; conditions: 48 h (Figure 3D)
# [4] = system: murine AML cells (MLL-AF9; Nras^G12D); test: RNA-seq and GSEA in murine AML cells; assay type: cell-based; conditions: RNA-seq; for mRNA levels of JQ1-rapid target genes (n = 50): relative to DMSO
# MYC = test: Western blot of MYC protein in murine AML cells; assay type: cell-based; conditions: murine MLL-AF9, Nras^G12D AML cells, 6 h, RVX-208 1 μM, OTX-015 1 μM, candidates 10 μM
# Outline: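 Whole-cell lysates were prepared after the 6 h treatment and probed for MYC by western blot. DMSO-treated cells were the vehicle control.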
# Hexim1 mRNA = test: RT-qPCR of Hexim1 in murine AML cells; assay type: cell-based; conditions: 6 h treatment
# [5] = system: murine AML cells expressing Myc cDNA; test: Ectopic Myc cDNA expression rescue in murine AML cells; assay type: cell-based; conditions: murine AML cells transduced with Myc cDNA MSCV retrovirus
# PDA organoids = test: PDA organoid growth; assay type: cell-based, mouse; conditions: 24, 48, and 72 h, light microscopy; CellTiter Glo-3D
# Outline: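 PDA organoids were treated with test compound or DMSO and imaged by light microscopy at 24, 48 and 72 h. Growth was quantified with CellTiter-Glo 3D. Data are shown as mean ± SEM, and p-values came from Student's t test.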
# [6] = system: RNA polymerase II chromatin occupancy; test: RNA Pol II ChIP-seq in murine AML cells; assay type: cell-based; conditions: BRD4-occupied sites
# BRD4 chromatin occupancy = test: BRD4 ChIP-seq in murine AML cells; assay type: cell-based; conditions: regions enriched with H3K27ac
# [7] = system: BD2 vs BD1 of BET proteins; conditions: approximately; cited from earlier work
Compound,BRD4 occupancy at e1-e5 Myc enhancers [1],clonogenic growth of AsPC-1 cells (AsPC-1 cells),"anti-proliferative activity in K562, NOMO-1, JURKAT, and HL-60 [2]","anti-proliferative activity in MV4-11, KASUMI-1, MOLM-13, and THP-1 [2]",ability to form colonies on methylcellulose (human AML cells),c-Kit surface expression (c-Kit surface expression),clonogenic growth of SW-480 cells (SW-480 cells),proliferation of leukemia cells [3],LSC signature genes (GSEA) [4],mRNA levels of JQ1-rapid target genes (n = 50) [4],expression of genes close to the BBC1115-sensitive 330 regions (GSEA) ([4]; vs DMSO),MYC protein expression (MYC),increase of Hexim1 mRNA expression (Hexim1 mRNA) [fold],effect of ectopic Myc expression on drug sensitivity [5],PDA organoid growth (PDA organoids),RNA Pol II chromatin binding (ChIP-seq) [6],BRD4 chromatin occupancy (ChIP-seq) (BRD4 chromatin occupancy),stronger binding affinity toward BD2 than BD1 [7]
"Cc1sc2c(c1C)C(c1ccc(Cl)cc1)=N[C@@H](CC(=O)Nc1ccc(O)cc1)c1nnc(C)n1-2 [OTX-015, birabresib]",impaired the occupancy of BRD4 at the e1-e5 Myc enhancers,markedly inhibit clonogenic growth,minimal sensitivity,broad growth-suppressive effect,substantially suppressed,downregulated c-Kit,markedly inhibit clonogenic growth,inhibited the proliferation of leukemia cells,significantly suppressed the LSC signature genes,strongly downregulated all JQ1-rapid targets,significantly downregulated,downregulated MYC protein levels,> 20,ectopic Myc expression conferred resistance,attenuated PDA organoid growth,–,–,–
"COc1cc(OC)c2c(=O)[nH]c(-c3cc(C)c(OCCO)c(C)c3)nc2c1 [RVX-208, apabetalone]",negligible effect on the BRD4 occupancy at e1-e5,–,–,–,–,–,–,–,insignificant,downregulated some but not all JQ1-rapid targets,–,only modestly affected MYC protein expression,–,–,"but not RVX-208, attenuated PDA organoid growth",negligible,negligible,10- to 100 fold
